Experimental data collected from several papers.
Protocols differ between the studies behind these lines.
Target: Fibroblast growth factor receptor 2 (FGFR2, Homo sapiens, UniProt P21802)

SMILES | assay | setting | remaining binding [%]
Cc1cc(-n2nc(Cc3cc(F)cc(C(F)(F)F)c3)nc2C)ccc1C(N)=O | cell-free assay, competition with immobilised ligand | 1 µM | 100
CN(C)c1nccc(-c2cnn3ncccc23)n1 | binding | 1 µM | 100
CC(C)(C)c1ccc(-c2nc(CBr)nn2-c2cccc(O)c2)cc1 | cell-free assay, competition with immobilised ligand | 10 µM | 95
Cc1cnc(Nc2ccc(C(=O)N3CCC(N4CCCC4)CC3)cc2)nc1-c1cc2ccccc2s1 | binding, competition with immobilised ligand | 1 µM | 14
COc1ncc2cc3ccccc3nc2c1C#N | cell-free assay, competition with immobilised ligand | 5 µM | 93
C[C@H](NC(=O)c1cnc2n1[C@](C)(Cc1ccc(C#N)cc1)C(=O)N2c1cc(Cl)c(F)c(Cl)c1)C(=O)NC1(c2ccccn2)CC1 | cell-free assay, competition with immobilised ligand | 1 µM | 100
O=C(Nc1c[nH]nc1C(=O)NC1CCNCC1)c1cc(F)cc(F)c1 | binding, competition with immobilised ligand | 1 µM | 100
N[C@H]1CCN(c2nccc(-c3cnn4ncccc34)n2)C1 | binding | 1 µM | 92
C[C@@H](c1ccc(-n2cnc3c(N)ncnc32)cc1)N1CCc2nn(C)c(Cc3ccccc3)c2C1=O | binding, competition with immobilised ligand | 0.1 µM | 72
COc1ccnn2ncc(-c3ccnc(N(C)C)n3)c12 | binding | 1 µM | 100
CCCOc1ccc([C@@H]2[C@@H](C(=O)O)[C@H](c3ccc4c(c3)OCO4)CN2CC(=O)Nc2c(CC)cccc2CC)cc1 | cell-free assay, competition with immobilised ligand | 1 µM | 100
CN(C)c1nccc(-c2cnc3ncccn23)n1 | binding | 1 µM | 100
CNC(=O)[C@@H]1CC[C@@H](n2c(-c3ccc4cnccc4c3)nc3ccc(C(=O)NCc4cccc(C(N)=O)c4)cc32)C1 | binding, competition with immobilised ligand | 1 µM | 96
CC1CCCN1c1nccc(-c2cnn3ncccc23)n1 (stereo not shown) | binding | 1 µM | 100
O=C(O)[C@H]1[C@H](Cn2nnc3ccccc3c2=O)CC[C@@H]1C(=O)c1ccc(OCCC2CCOCC2)cc1 | cell-free assay, competition with immobilised ligand | 1 µM | 100
C[C@@H]1CCN(c2nccc(-c3cnn4ncccc34)n2)C1 | binding | 1 µM | 92
COc1ccc2cc(OCC3(C(=O)O)CN(C(=O)c4ccc(F)cc4)C3)ccc2c1 | cell-free assay, competition with immobilised ligand | 1 µM | 100
FC(F)(F)Oc1cccc(-c2cnc3ccc(-c4ccncc4)nn23)c1 | cell-free assay, competition with immobilised ligand | 5 µM | 81
C[C@H](c1ccc(F)cc1)N(Cc1cccc(C(=O)O)c1)C(=O)c1cnc2ccccc2c1 | cell-free assay, competition with immobilised ligand | 1 µM | 74
O=C(c1ccc(Nc2ncc(Cl)c(-c3ccc(Cl)s3)n2)cc1)N1CCC(N2CCCC2)CC1 | binding, competition with immobilised ligand | 1 µM | 4.4
CN(c1nccc(-c2cnn3ncccc23)n1)C1CC1 | binding | 1 µM | 100
O=C(c1ccc(Nc2nccc(-c3cc4ccccc4s3)n2)cc1)N1CCC(N2CCCC2)CC1 | binding, competition with immobilised ligand | 1 µM | 77
CC(=O)c1c(NS(C)(=O)=O)c2cc(-c3ccc(Cl)cc3)c(-c3ccc(Cl)cc3Cl)nc2n(C)c1=O | cell-free assay, competition with immobilised ligand | 1 µM | 92
C[C@@H]1CN(c2ccc3ncc(-c4ccc5[nH]nc(C6CC6)c5c4)n3n2)C[C@H](C)O1 | binding, competition with immobilised ligand | 0.5 µM | 100
N#Cc1ccccc1CSc1nnc2c(n1)[nH]c1ccccc12 | binding, competition with immobilised ligand | 10 µM | 91
